Measurements from PubChem BioAssay.
Activity calls are given as the source filed them.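 The calls were made as follows, unless noted: active = Her2 level under about 52% in both replicate screens, with viability over 70% of control (limit read from the data); inconclusive = Her2 under the limit in one screen only, or viability under 70%; inactive = Her2 level above the set limit.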

Tests used:
[1] = Her2 expression decrease, cell viability multiplex – SKBR3 breast tumor cells, AlphaScreen, ATP viability, primary screen (AID 461); conditions: SKBR3 Her2 protein level, 18-24 h, measured here: SKBR3 viability, ATP luminescence, at 10 µM;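 as to Her2 level: lower value means less Her2 protein in the cells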;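 as to viability: percent of carrier control wells set as 100% viability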
[2] = biological target: Receptor tyrosine-protein kinase erbB-2 (Homo sapiens) (UniProt P04626); assay: as above; conditions: 18-24 h, at 10 µM, stronger effect = lower value
Receptor tyrosine-protein kinase erbB-2 (Homo sapiens), sequence (P04626 whole entry, looked up): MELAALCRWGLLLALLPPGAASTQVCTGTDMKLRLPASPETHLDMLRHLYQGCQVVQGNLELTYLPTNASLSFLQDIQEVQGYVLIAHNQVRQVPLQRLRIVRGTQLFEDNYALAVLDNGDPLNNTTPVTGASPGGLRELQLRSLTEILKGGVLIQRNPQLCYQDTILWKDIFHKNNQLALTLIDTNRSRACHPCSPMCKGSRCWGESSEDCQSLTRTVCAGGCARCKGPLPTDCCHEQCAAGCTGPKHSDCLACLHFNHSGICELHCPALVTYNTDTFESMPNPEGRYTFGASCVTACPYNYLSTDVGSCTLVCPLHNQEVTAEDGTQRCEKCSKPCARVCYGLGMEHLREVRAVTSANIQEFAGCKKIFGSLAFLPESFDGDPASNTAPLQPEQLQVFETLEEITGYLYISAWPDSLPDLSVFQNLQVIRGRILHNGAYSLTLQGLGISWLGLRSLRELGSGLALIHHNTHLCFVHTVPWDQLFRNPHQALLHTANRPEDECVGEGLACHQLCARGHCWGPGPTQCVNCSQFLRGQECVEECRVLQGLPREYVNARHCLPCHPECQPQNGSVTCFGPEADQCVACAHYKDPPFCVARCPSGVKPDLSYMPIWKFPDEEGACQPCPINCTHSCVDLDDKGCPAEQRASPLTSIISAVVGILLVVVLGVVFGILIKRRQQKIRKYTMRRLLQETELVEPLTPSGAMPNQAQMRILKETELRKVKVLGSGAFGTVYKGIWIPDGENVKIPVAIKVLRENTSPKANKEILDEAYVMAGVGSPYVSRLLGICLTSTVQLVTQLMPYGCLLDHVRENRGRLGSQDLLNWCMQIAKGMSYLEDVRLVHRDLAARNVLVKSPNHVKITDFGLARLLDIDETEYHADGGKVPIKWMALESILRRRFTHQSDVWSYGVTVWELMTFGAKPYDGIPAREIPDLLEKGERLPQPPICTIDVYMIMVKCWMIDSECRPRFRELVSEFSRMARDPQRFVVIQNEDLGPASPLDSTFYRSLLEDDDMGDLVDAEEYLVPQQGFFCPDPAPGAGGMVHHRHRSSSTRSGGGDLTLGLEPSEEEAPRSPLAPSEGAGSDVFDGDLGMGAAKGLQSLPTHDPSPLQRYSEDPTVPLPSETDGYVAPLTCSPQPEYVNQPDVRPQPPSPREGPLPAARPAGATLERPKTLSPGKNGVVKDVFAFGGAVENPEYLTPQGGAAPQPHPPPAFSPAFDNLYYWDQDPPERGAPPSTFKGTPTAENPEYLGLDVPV

[3] = reduced viability of SK-BR-3 breast cancer cells – cell-based, 24 h, human, pilot screen (AID 572;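 active = viability at or below 10% of carrier control in both of two separate runs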;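 also: compound exposure lasted between 18 and 24 h rather than exactly 24 h; 100% = carrier-treated control wells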); conditions: SK-BR-3 viability, CellTiter-Glo luminescence, at 10 µM, stronger effect = lower value
[4] = HUVEC growth inhibition – cell-based, human, primary screen (AID 575;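 active = viability at or below 30% in both replicate assays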;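 also: 100% = median of untreated cell wells with 0.1% DMSO on each plate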); conditions: HUVEC proliferation, CellTiter-Glo luminescence, 72 h; at 10 µM; stronger effect = lower value
Procedure, shortened: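 Test system – primary HUVEC, no more than 12 passages · Dosing – one dose, 10 µM final, 0.1% DMSO · Times – 72 h treatment at 37 °C · Measured by – ATP-based CellTiter-Glo luminescent read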

[5] = H69AR cell proliferation blockers – human, duplicate replicates, primary screen (AID 580;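 active = viability at or under a set limit in both replicates, limit being median viability minus 3 SD, cut at about 48% in these data, passing the limit was not always enough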;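 also: 100% = mean luminescence of untreated wells and 0% = no signal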); conditions: H69AR lung tumor cells viability, ATP luminescence, 72 h; at 10 µM; stronger effect = lower value
[6] = MRP1 drug-resistance reversers in H69AR cells – cell-based, doxorubicin co-treatment, pilot screen (AID 601;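 active = viability loss from added drug above about 55%, and viability with drug at most 40%, in both replicates, limit read from the data, passing the limit was not always enough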); conditions: CellTiter-Glo, 72 h, at 10 µM; for differential viability (reversal): stronger effect = higher value
[7] = yeast transport mutant growth inhibition pilot in 384-well plates, post-Golgi transport modulator project (AID 636; in the data active = inhibition above about 31%); conditions: absorbance 615 nm, about 18 h, stronger effect = higher value
[8] = growth suppression of yeast trafficking mutant, preliminary HTS, modulators of trafficking downstream of Golgi apparatus project, 1536-format plate, OD 615 nm (AID 637; in the data active = inhibition above about 30%); conditions: yeast transport mutant growth, absorbance 615 nm, 18 h; stronger effect = higher value
[9] = H69AR cells + 2 uM doxorubicin, measured here: viability with 2 uM doxorubicin, stronger effect = lower value
[10] = H69AR cells, compound alone cytotoxicity

SMILES | viability [1] [%] | Her2 level [2] | viability [3] | viability [4] | viability [5] | differential viability (reversal) ([6]; H69AR cells + 2 uM doxorubicin) | viability [6, 9] [%] | viability [6, 10] [%] | inhibition [7] | inhibition [8]
CCNc1nc(N2CCCCC2)nc(-n2nnc(C(=O)OCC)c2C)n1 | 162 | 94% (inactive) | 162% (inactive) | 116% (inactive) | 95.7% (inactive) | 1.31% (inactive) | 94.3 | 95.7 | -6.45% (inactive) | 4.75% (inactive)
CC1(C)Cc2cccc(OCC(=O)O)c2O1 | 107 | 90% (inactive) | 107% (inactive) | 94.5% (inactive) | 95.4% (inactive) | 7.61% (inactive) | 87.8 | 95.4 | -4.53% (inactive) | -3.97% (inactive)
CC1(C)Cc2noc(N)c2C(C)(C)N1OC(=O)c1ccco1 | 118 | 82.5% (inactive) | 118% (inactive) | 93.1% (inactive) | 94.5% (inactive) | 2.83% (inactive) | 91.7 | 94.5 | -3.55% (inactive) | 3.81% (inactive)
CCOc1ccccc1-n1c(SCC(=O)NCc2ccco2)nnc1-c1ccncc1 | 87 | 90% (inactive) | 87% (inactive) | 90.4% (inactive) | 75.6% (inactive) | 39.9% (inactive) | 35.7 | 75.6 | -7.47% (inactive) | -0.48% (inactive)
FC(F)Oc1ccc(-c2csc(Cc3nnc4n3CCCCC4)n2)cc1 | 78 | 102% (inactive) | 78% (inactive) | 110% (inactive) | 97.2% (inactive) | 5.74% (inactive) | 91.5 | 97.2 | -7.26% (inactive) | -9.05% (inactive)
C/C(=N\O)C(=O)NCc1ccccn1 | 102 | 134% (inactive) | 102% (inactive) | 85.3% (inactive) | 92.2% (inactive) | -4.16% (inactive) | 96.4 | 92.2 | 4.61% (inactive) | 11.2% (inactive)
O=S(=O)(NCCc1csc(-c2ccccc2)n1)c1ccc2c(c1)OCCO2 | 103 | 76% (inactive) | 103% (inactive) | 101% (inactive) | 93.6% (inactive) | 4.63% (inactive) | 89 | 93.6 | -1.97% (inactive) | 4.59% (inactive)
O=C(Nc1cccnc1)c1noc2c1CCCCC2 | 110 | 90% (inactive) | 110% (inactive) | 105% (inactive) | 87.3% (inactive) | -2.86% (inactive) | 90.2 | 87.3 | -0.66% (inactive) | 9.5% (inactive)
CCC(=O)N1CCc2cc(S(=O)(=O)CCC(=O)Nc3ccc(F)c(F)c3)ccc21 | 104 | 160% (inactive) | 104% (inactive) | 97.3% (inactive) | 92.3% (inactive) | 10.2% (inactive) | 82.1 | 92.3 | 0.13% (inactive) | -6% (inactive)
COC(=O)Nc1ccc(C)cc1NC(=O)OC | 86.5 | 102% (inactive) | 86.5% (inactive) | 96.4% (inactive) | 107% (inactive) | 7.78% (inactive) | 99.5 | 107 | 0.67% (inactive) | -6.61% (inactive)
O=C(NC1CCCC1)c1ccc(S(=O)(=O)N2CCCC2)cc1 | 107 | 120% (inactive) | 107% (inactive) | 103% (inactive) | 87.6% (inactive) | -7.37% (inactive) | 95 | 87.6 | -1.08% (inactive) | 0.83% (inactive)
O=C(NCc1cccnc1)c1ccccn1 | 102 | 108% (inactive) | 102% (inactive) | 103% (inactive) | 110% (inactive) | 16.2% (inactive) | 93.9 | 110 | -4.8% (inactive) | -3.65% (inactive)
CC(=O)NC(Cc1c[nH]c2ccccc12)C(=O)OCC(=O)Nc1cc(C)on1 (stereo not given) | 91.5 | 117% (inactive) | 91.5% (inactive) | 101% (inactive) | 97% (inactive) | 11% (inactive) | 86 | 97 | 3.46% (inactive) | -7.83% (inactive)
CCN(CCCNC(=O)CC1Oc2ccc(C)cc2NC1=O)Cc1ccccc1 (stereo not given) | 116 | 94.5% (inactive) | 116% (inactive) | 97.8% (inactive) | 85% (inactive) | 4.2% (inactive) | 80.8 | 85 | -2.27% (inactive) | -2.13% (inactive)
Cc1cc(C)n2cc(CSc3nnnn3C)nc2n1 | 84.5 | 92% (inactive) | 84.5% (inactive) | 87.8% (inactive) | 85.7% (inactive) | -0.355% (inactive) | 86 | 85.7 | 0.51% (inactive) | 6.17% (inactive)
Cc1cc(C)nc(N2CCCC(C(=O)Nc3ccc4c(c3)OCO4)C2)n1 (stereo not given) | 93 | 104% (inactive) | 93% (inactive) | 96.9% (inactive) | 98.5% (inactive) | 8.88% (inactive) | 89.6 | 98.5 | -5.54% (inactive) | -12.3% (inactive)

SMILES | viability [1] [%] | Her2 level [2] | viability [3] | viability [4] | viability [5] | differential viability (reversal) ([6]; H69AR cells + 2 uM doxorubicin) | viability [6, 9] [%] | viability [6, 10] [%] | inhibition [7] | inhibition [8]
O=C(c1ccco1)N(Cc1cc2ccccc2[nH]c1=O)C1CCCCC1 | 98.5 | 103% (inactive) | 98.5% (inactive) | 91.7% (inactive) | 95% (inactive) | 12.9% (inactive) | 82.1 | 95 | 0.39% (inactive) | -6.35% (inactive)
O=C(NCC1CCCO1)C1CCCN(S(=O)(=O)c2cccc3nsnc23)C1 (stereo not given) | 95.5 | 118% (inactive) | 95.5% (inactive) | 93.2% (inactive) | 98.5% (inactive) | 14.3% (inactive) | 84.2 | 98.5 | -2.27% (inactive) | -7.62% (inactive)
COc1ccc(C(=O)N2CCSC2=S)cc1OC | 97.5 | 96% (inactive) | 97.5% (inactive) | 89.4% (inactive) | 82.1% (inactive) | -11.5% (inactive) | 93.6 | 82.1 | -2.21% (inactive) | -1.67% (inactive)
COCCNC(=O)CC(NS(=O)(=O)c1ccc(NC(C)=O)cc1)C(C)C (stereo not given) | 97 | 122% (inactive) | 97% (inactive) | 81.2% (inactive) | 95.1% (inactive) | 11.4% (inactive) | 83.7 | 95.1 | -4.74% (inactive) | 5% (inactive)
CCOC(=O)c1c(C)n(C)c2ccc(OC)c(NC(=O)CCN3CCSCC3)c12 | 122 | 91.5% (inactive) | 122% (inactive) | 96.7% (inactive) | 83.5% (inactive) | -1.65% (inactive) | 85.1 | 83.5 | -2.89% (inactive) | -2.74% (inactive)
COc1ccc(-n2c(SCC(=O)Nc3ccc(C(=O)O)cc3)nnc2-c2cccs2)cc1 | 112 | 94% (inactive) | 112% (inactive) | 99.4% (inactive) | 109% (inactive) | 15.2% (inactive) | 93.4 | 109 | -1.97% (inactive) | -4.36% (inactive)
Cc1cc(C)nc(SCc2nnc(SCc3ccccc3Cl)o2)n1 | 80 | 78.5% (inactive) | 80% (inactive) | 93.8% (inactive) | 79.5% (inactive) | -1.99% (inactive) | 81.5 | 79.5 | -3.29% (inactive) | 1.82% (inactive)
CC1CCN(CCn2c(=S)[nH]c3ncccc3c2=O)CC1 | 98.5 | 95% (inactive) | 98.5% (inactive) | 78.6% (inactive) | 104% (inactive) | 9.6% (inactive) | 93.9 | 104 | -2.89% (inactive) | 0.83% (inactive)
Cc1ccc(OC(=O)NC2CCS(=O)(=O)C2)cc1C (stereo not given) | 108 | 95% (inactive) | 108% (inactive) | 103% (inactive) | 95.3% (inactive) | 2.59% (inactive) | 92.7 | 95.3 | -2.11% (inactive) | 6.23% (inactive)
Cc1ccc2oc(C(=O)Nc3c(C)n(C)n(-c4ccccc4)c3=O)c(C)c2c1 | 84.5 | 102% (inactive) | 84.5% (inactive) | 97.2% (inactive) | 104% (inactive) | 20.3% (inactive) | 83.6 | 104 | -7.4% (inactive) | -10.3% (inactive)
CCCCC(c1nnnn1C1CCCC1)N1CCN(C2CCCCC2)CC1 (stereo not given) | 81.5 | 74% (inactive) | 81.5% (inactive) | 106% (inactive) | 92.7% (inactive) | 20.4% (inactive) | 72.2 | 92.7 | -6.62% (inactive) | 1.83% (inactive)
COCCN(CCOC)S(=O)(=O)c1ccc(C(=O)Nc2nnc(C3CC3)o2)cc1 | 75 | 86% (inactive) | 75% (inactive) | 80.5% (inactive) | 82.7% (inactive) | -1.53% (inactive) | 84.2 | 82.7 | -3.65% (inactive) | 1.48% (inactive)
CC(C)(C)C(=O)/C=C(\N)c1ccccn1 | 102 | 94.5% (inactive) | 102% (inactive) | 119% (inactive) | 100% (inactive) | 2.67% (inactive) | 97.8 | 100 | -1.04% (inactive) | -4.92% (inactive)
COc1cc(C)nc(NS(=O)(=O)c2ccc(C)cc2)n1 | 122 | 88% (inactive) | 122% (inactive) | 98.5% (inactive) | 84.9% (inactive) | -1.31% (inactive) | 86.2 | 84.9 | -3.82% (inactive) | 0.65% (inactive)
COC(=O)C1CCN(C(=O)c2sc3nc(-c4ccc(F)cc4)cn3c2C)CC1 | 76.5 | 92% (inactive) | 76.5% (inactive) | 99.8% (inactive) | 100% (inactive) | 22.1% (inactive) | 77.9 | 100 | -1.07% (inactive) | 0.81% (inactive)
Nc1nnc(-c2cn(-c3ccccc3)nc2-c2ccccc2)o1 | 73 | 131% (inactive) | 73% (inactive) | 77.3% (inactive) | 91.2% (inactive) | 10.7% (inactive) | 80.5 | 91.2 | 2.47% (inactive) | -15.5% (inactive)
